Screening data as filed in PubChem BioAssay.
Only some compounds are listed: those with a hit (about 3.7% of all), similar ones and a draw of the others.
KCNQ1 inh = inhibitors of human KCNQ1 channel, primary screen, cell-based, thallium flux, high-throughput | CHO-K1 KCNQ1, FluxOR thallium flux fluorescence; active compounds read high | hit rate 1.3% among 310,000 | Potassium voltage-gated channel subfamily KQT member 1 (Homo sapiens), P51787 | B-score at 10 µM;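 active means compounds whose thallium flux B-score, printed positive for inhibition, exceeds three library SD while starting fluorescence stays within three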;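 further: channel opened by potassium depolarization with thallium stimulus after 20 min compound exposure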
hERG protect = hERG rescue from dofetilide block, primary screen, cell-based, CHO-hERG, FluxOR thallium flux, dofetilide IC70; AID 1511, 2009; hit rate 0.51% among 310,000; activation (rescue from dofetilide block), less the hit threshold, % at 10 µM; Voltage-gated inwardly rectifying potassium channel KCNH2 (Homo sapiens), Q12809; dofetilide IC70 present;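 active means activation above the mean of controls blocked by dofetilide plus 5 SD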;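 further: thallium influx through hERG after potassium depolarization seen as dye fluorescence rise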
KCNK9 block = KCNK9 potassium channel inhibitors, primary screen, HEK293 cells, thallium flux | Potassium channel subfamily K member 9 (Homo sapiens), Q9NPC2 | FluxOR thallium flux fluorescence; active compounds read low | B-score at 10 µM | hit rate 1.2% among 310,000;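 active means ratio B-score over 3 SD below the library mean, with starting fluorescence within 5 SD of its mean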;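 further: negative B-score means less thallium flux so channel inhibition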
Target sequence (Q9NPC2 whole entry, looked up): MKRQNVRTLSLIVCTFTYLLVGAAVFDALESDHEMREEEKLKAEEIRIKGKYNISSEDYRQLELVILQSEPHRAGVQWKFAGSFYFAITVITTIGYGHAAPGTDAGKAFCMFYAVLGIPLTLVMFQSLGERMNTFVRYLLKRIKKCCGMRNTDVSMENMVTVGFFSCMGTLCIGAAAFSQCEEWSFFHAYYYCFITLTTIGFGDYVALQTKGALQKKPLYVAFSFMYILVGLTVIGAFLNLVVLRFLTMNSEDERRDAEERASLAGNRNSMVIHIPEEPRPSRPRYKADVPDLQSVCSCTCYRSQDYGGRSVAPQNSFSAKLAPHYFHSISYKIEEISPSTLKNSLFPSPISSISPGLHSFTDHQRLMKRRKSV
KCNK3 inh = human KCNK3 channel inhibitors, primary screen, CHO cells, FluxOR thallium flux, B-score; Potassium channel subfamily K member 3 (Homo sapiens), O14649; FluxOR fluorescence; active compounds read low; B-score at 10 µM; hit rate 0.84% among 340,000; AID 602410, 2012;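 active means B-score under library mean minus 4 SD, starting fluorescence ratio at most library mean plus 5 SD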;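 further: more negative B-score means stronger inhibition of thallium flux through KCNK3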
Target sequence (O14649 whole entry, looked up): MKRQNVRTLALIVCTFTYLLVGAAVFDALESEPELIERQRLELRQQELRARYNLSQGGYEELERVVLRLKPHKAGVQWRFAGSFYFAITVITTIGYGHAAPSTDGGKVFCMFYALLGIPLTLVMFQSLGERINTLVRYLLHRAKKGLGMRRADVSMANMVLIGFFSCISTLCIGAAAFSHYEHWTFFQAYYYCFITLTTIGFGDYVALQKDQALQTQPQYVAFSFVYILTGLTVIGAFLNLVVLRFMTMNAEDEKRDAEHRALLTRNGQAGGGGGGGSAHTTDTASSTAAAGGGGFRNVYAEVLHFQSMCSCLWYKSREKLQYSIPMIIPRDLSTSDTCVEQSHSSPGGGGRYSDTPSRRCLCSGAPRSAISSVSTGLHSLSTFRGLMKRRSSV
KCNQ1 pot = potentiators or activators of KCNQ1 channel, primary screen, cell-based, thallium flux, high-throughput; Potassium voltage-gated channel subfamily KQT member 1 (Homo sapiens), P51787; CHO-K1 KCNQ1, thallium flux FluxOR fluorescence; active compounds read high; B-score at 10 µM; hit rate 0.35% among 310,000; AID 2648, 2010;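 active means fluorescence ratio B-score, a plate-corrected score, at least three library SD, with initial intensity B-score within 5 SD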
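Assay system: CHO-K1 cells stably expressing KCNQ1; Medium: assay buffer with matched DMSO; Also added: K+/Tl+ depolarizing stimulus; Dosing: single dose; Timing: dye 90 min, compound 20 min, room temperature; Measured by: kinetic FluxOR thallium fluorescence, 10-s 1-Hz baseline, 110-s post-stimulus read; Read-out: peak-minus-minimum fluorescence over initial fluorescence, negative-control normalized, B-scored.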
Kir21 block = inhibitors of mouse Kir2.1 inward-rectifier potassium channel | AID 1672, 2009 | B-score at 10 µM | HEK293-Kir2.1, FluxOR thallium flux fluorescence; active compounds read low | Inward rectifier potassium channel 2 (Mus musculus), P35561 | hit rate 0.85% among 310,000;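 active means fluorescence ratio B-score at or below minus 3 SD of library scores, with starting-brightness B-score within 2 SD, cut at about -4.2 in these data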;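 further: channel flux triggered by added potassium and thallium sulfate stimulus; B-score of peak minus minimum fluorescence over baseline after thallium stimulus; more negative B-score means stronger Kir2.1 block with less thallium influx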
KCNQ1 block val = KCNQ1 potassium channel inhibitors, confirmation, cell-based, Tl flux, duplicate; shares compounds with KCNQ1 inh; KCNQ1 cell line, FluxOR thallium flux fluorescence; inhibition, % at 10 µM; hit rate 93% among 1,600; AID 588353, 2011;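 active means primary screen active, with duplicate mean exceeding buffer control mean plus 3 SD of buffer wells, cut at about 28% in these data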;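 further: 0% = buffer control ratio and 100% = XE991 inhibitor control ratio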
CHO Tl flux = thallium flux effects in parental CHO cells, counter-screen for KCNQ1 inhibitor project, cell-based, Tl flux; shares compounds with KCNQ1 inh; parental CHO-K1, FluxOR thallium flux fluorescence ratio; active compounds read low; zero means no signal rise above baseline; fluorescence ratio (Tl flux) at 10 µM; hit rate 21% among 1,600; AID 588366, 2011;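 active means mean of duplicate thallium-flux fluorescence ratios in parental host cells more than 5 SD below the buffer control mean, cut at about 0.38 in these data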;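 further: ratio is peak minus minimum fluorescence divided by baseline fluorescence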
KCNQ1 ephys val = KCNQ1 channel inhibitors, confirmation, orthogonal assay, cell-based, automated electrophysiology; calls only at 10 µM; hit rate 20% among 490; KCNQ1-CHO cells, automated patch clamp current; shares compounds with KCNQ1 inh;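 active means KCNQ1 current drop exceeding 3 SD of negative control wells, seen in both duplicate runs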;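 further: steady state current during a 2 s step from -80 to +40 mV; negative values mean current inhibition and positive values mean potentiation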
KCNQ2 spec = KCNQ2 channel inhibition, selectivity assay for KCNQ1 inhibitor project, cell-based; shares compounds with KCNQ1 inh; KCNQ2 cells, FluxOR thallium flux fluorescence; inhibition, % at 10 µM; hit rate 71% among 1,600; AID 651746, 2012;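 active means mean percent inhibition of the KCNQ2 thallium signal more than 5 SD above the buffer-only control wells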;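 further: KCNQ2 expressed in CHO cells; 0% = buffer control wells and 100% = XE-991 inhibitor control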
KCNQ1 KCNE1 spec = KCNQ1/KCNE1 channel inhibition, selectivity assay for KCNQ1 inhibitor project, CHO-K1 cells, thallium flux, FluxOR; shares compounds with KCNQ1 inh; FluxOR thallium flux fluorescence; inhibition, % at 10 µM; hit rate 77% among 1,600;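 active means mean percent inhibition of duplicate wells above the buffer-only control mean plus 3 SD of those controls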;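 further: 0% = buffer only wells and 100% = XE-991 inhibitor control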
* = called active by the depositor; i = inactive; . = not tested or not shown; + = active, no number.

SMILES | KCNQ1 inh | hERG protect | KCNK9 block | KCNK3 inh | KCNQ1 pot | Kir21 block | KCNQ1 block val | CHO Tl flux | KCNQ2 spec | KCNQ1 KCNE1 spec | others
COc1ccc(C(=O)CC(=O)C(=O)Nc2ccc(OC)c(Cl)c2)cc1 | 15* | -24.4 | -6.68* | i | i | -2.2 | 0.0 | 0.613 | i | i
COc1ccc(N2C(=O)CSC2c2ccccc2[N+](=O)[O-])cc1 (centres undefined) | i | 1.4 | i | i | i | -4.76 | . | . | . | .
CCN(CC)C(=O)c1ccc(COc2ccc(Cl)c(C)c2)o1 | 11* | -12.6 | i | i | i | -0.8 | 114.5* | 0.44 | 129.7%* | 109.0%* | KCNQ1 ephys val=i
Nc1nnc(CSCc2ccc(Cl)cc2Cl)s1 | i | -4.2 | i | i | i | -0.71 | . | . | . | .
CCCn1c(=S)[nH]c2ccccc2c1=O | i | 0.5 | i | i | i | 0.64 | . | . | . | .
CCCCn1cnc2c(SCc3ccc(Br)cc3)nc(N)nc21 | . | . | . | i | . | . | . | . | . | .
O=C(Nc1ccc2c(c1)OCO2)Nc1ccc2c(c1)OCO2 | i | -7.2 | i | i | i | -1.11 | . | . | . | .
CC1(C)CC(=O)C2=C(C1)Nc1ccccc1NC2 | 7* | -2.8 | i | i | i | -0.71 | 0.0 | 0.498 | i | i
Clc1cccc(Cl)c1CN1CCN(c2ncccn2)CC1 | i | -5.7 | i | i | i | -0.31 | . | . | . | .
COc1ccc(C(F)(F)F)cc1N/C=C\c1nnnn1-c1ccccc1 | 9* | -14.6 | i | i | i | -0.42 | 98.5* | 0.42 | 64.0%* | 79.0%* | KCNQ1 ephys val=i
O=C(/C=C/c1ccccc1)CCN1CCCCC1 | . | . | . | i | . | . | . | . | . | .
O=C(NC1CCCCC1)C(c1cccnc1)N(C(=O)c1ccc(Cl)nc1)C1CCCCC1 (centres undefined) | 22* | -14.7 | i | i | i | 1.12 | 0.0 | 0.502 | i | i
CN(c1ccccc1)S(=O)(=O)c1cc(C(=O)NCCCn2ccnc2)ccc1Cl | . | . | . | i | . | . | . | . | . | .
CSCc1cc(N(C)c2ccccc2)nc(-c2ccccc2)n1 | 7* | -5.5 | i | i | i | -1.09 | 91.0* | 0.444 | 91.0%* | 98.0%* | KCNQ1 ephys val=i
CC1CCN(S(=O)(=O)c2nnc(NC(=O)c3cccc(Cl)c3)s2)CC1 | 9* | -5.9 | i | i | i | -1.45 | 31.5* | 0.506 | i | i
CCCn1c2c(c(O)c(C(=O)Nc3ccc(OC)cc3)c1=O)CCCC2 | 7* | -8.2 | i | i | i | 0.11 | 94.0* | 0.435 | 77.7%* | 104.0%* | KCNQ1 ephys val=i
COc1ccc(-c2csc(NC(=O)c3ccccc3NS(=O)(=O)c3ccc(F)c(F)c3)n2)cc1 | 6* | -30.5 | -6.78* | i | i | -0.67 | 63.5* | 0.528 | i | 91.5%*
CCc1noc(C)c1C(=O)N1CCCSC1=Nc1ccccc1Cl | 7* | -16.6 | i | i | i | -0.83 | 80.5* | 0.429 | 66.3%* | 110.0%*
CC(=O)Nc1cccc(NC(=S)Nc2ccc(F)c(Cl)c2)c1 | 8* | -30.2 | i | i | i | -0.13 | 61.0* | 0.449 | i | i
Cn1nc(C(C)(C)C)cc1NC(=O)Nc1ccc(F)cc1F | i | -8.2 | i | i | i | 0.59 | . | . | . | .
Clc1ccc(Cl)c2sc(N3CCOCC3)nc12 | 8* | -0.3 | i | i | i | 1.38 | 25.5* | 0.466 | i | i
Cc1ccc(-c2nc(=S)c3c(n2Cc2ccco2)CCCC3)cc1 | . | . | . | i | . | . | . | . | . | .
COc1ccc(-c2nc(NC(=O)c3cc(C(C)(C)C)nn3C)sc2C)cc1 | 16* | -12.6 | i | i | i | 1.05 | 128.5* | 0.414 | 88.7%* | 126.0%* | KCNQ1 ephys val=i
CCCN(CC(=O)Nc1ccc(Cl)cc1Cl)C(=O)c1ccc(=O)[nH]c1 | i | -11.9 | i | i | i | 2.49 | . | . | . | .
CSc1nc(-c2cccs2)c(C#N)c(=O)[nH]1 | i | -5.5 | i | i | i | 0.67 | . | . | . | .
SMILES | KCNQ1 inh | hERG protect | KCNK9 block | KCNK3 inh | KCNQ1 pot | Kir21 block | KCNQ1 block val | CHO Tl flux | KCNQ2 spec | KCNQ1 KCNE1 spec | others
COc1ccc2ccccc2c1C1NC(=O)c2ccccc2N1 (centres undefined) | . | . | . | i | . | . | . | . | . | .
O=S(Cc1ccc(Br)cc1)Cc1nnc(SCc2c(F)cccc2Cl)n1-c1ccccc1 (centres undefined) | i | -16.7 | i | i | i | -0.4 | . | . | . | .
COc1cccc(C(C(=O)NCC2CCCO2)N(C(=O)Cn2nnc3ccccc32)c2ccc(NC(C)=O)cc2)c1OC (centres undefined) | i | -8.3 | i | i | i | 0.73 | . | . | . | .
O=C(c1ccc2nc[nH]c2c1)N1CCN(c2ncc(C(F)(F)F)cc2Cl)CC1 | 8* | -9.2 | i | i | i | -2.35 | 0.0 | 0.584 | i | i
Cc1ccc2c(c1)N(C(=O)CCC(=O)N1CCN(c3ccccc3)CC1)CCO2 | i | -10.7 | i | i | i | 0.02 | . | . | . | .
c1ccc2[nH]c(Cn3nnc4ccccc43)nc2c1 | i | -5.2 | i | i | i | -0.03 | . | . | . | .
CCc1ccc(NC(=O)c2cnc(N3CCN(c4ccccn4)CC3)c3ccccc23)cc1 | 8* | -27.1 | i | i | i | 0.55 | 89.0* | 0.374* | 104.0%* | 141.0%*
